From ChEMBL document CHEMBL4373630, “Rapid kill assessment of an N-arylated NH125 analogue against drug-resistant microorganisms” (Medchemcomm, 2019)
Calls of active or inactive are those of the source. No cut-off for these calls is given here.

How the values were obtained:
Staphylococcus aureus [1] = test: Bactericidal activity against methicillin-resistant Staphylococcus aureus ATCC BAA 1707 at 50 uM after 3 mins by time-kill kinetic assay relative to control; type: functional
Outline: (§1)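 Overnight culture diluted 1:1000 into LB containing compound at the set concentration or DMSO vehicle alone, then shaken at 250 rpm at 37 °C. At 1, 3, 5 and 10 min, aliquots were serially diluted and plated on LB 1.5% agar and incubated overnight at 37 °C. CFU/mL were taken from plates with 30–300 colonies and compared with vehicle control. Three replicates came from separate colonies.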

Staphylococcus aureus [2] = test: (§2) Bactericidal activity against methicillin-resistant Staphylococcus aureus ATCC BAA 1707 assessed as as reduction in bacterial load by measuring reduction in colony forming units at 50 uM preincubated for 5 to 10 min followed by subculturing and further incubated for over night by time-kill kinetic assay; type: functional; outline: as §1
Staphylococcus aureus [3] = test: as §2, with “Antibacterial activity” for “Bactericidal activity”, “uM treated with 18 days old solution of test compound” for “uM preincubated”, “for” for “for 5 to”, “10 mins” for “10 min”; type: functional
Outline: (§3)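 Compound was prepared at 50 μM in LB and stored on the shelf for 18 days or 111 days. Exponentially growing MRSA 1707 (overnight culture diluted 1:1000 in LB) was exposed to the stored solution for 10 min at 37 °C with 250 rpm shaking. Aliquots were serially diluted, plated on LB agar and incubated overnight at 37 °C. CFU/mL were compared with vehicle control.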

HEK293 = test: Cytotoxicity against human HEK293 cells assessed as reduction in viability at 25 uM after 48 hrs by MTT assay relative to control; type: cell-based; details: hek293, 48 h
Outline: (§4)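 HEK 293 cells, 10^4 per well, in DMEM with 10% FBS and penicillin/streptomycin, were left overnight at 37 °C under 5% CO2. MTT was added for 3 h and dissolved in DMSO, then OD570 was read. Six replicates per treatment; percent kill = (1 – test OD570/untreated OD570) × 100%; CC50 taken as the half-maximal toxic concentration.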

Staphylococcus aureus [4] = test: as §2, with “Antibacterial activity” for “Bactericidal activity”, “uM treated with 111 days old solution of test compound” for “uM preincubated”, “for” for “for 5 to”, “10 mins” for “10 min”; type: functional, organism-based; outline: as §3
Staphylococcus aureus [5] = test: Bactericidal activity against methicillin-resistant Staphylococcus aureus ATCC BAA 1707 at 50 uM after 1 min by time-kill kinetic assay relative to control; type: functional; outline: as §1
Staphylococcus aureus [6] = test: Bactericidal activity against methicillin-resistant Staphylococcus aureus ATCC BAA 1707 assessed as as reduction in bacterial load by measuring reduction in colony forming units at 50 uM preincubated for 3 min followed by subculturing and further incubated for over night by time-kill kinetic assay; type: functional; outline: as §1
Staphylococcus aureus [7] = test: Antibacterial activity against methicillin-resistant Staphylococcus aureus ATCC BAA 1707 at 50 uM treated with 111 days old solution of test compound for 10 mins relative to control; type: functional; outline: as §3
Staphylococcus aureus [8] = test: Antibacterial activity against methicillin-resistant Staphylococcus aureus ATCC BAA 1707 at 50 uM treated with 18 days old solution of test compound for 10 mins relative to control; type: functional; outline: as §3
Staphylococcus aureus [9] = test: Bactericidal activity against methicillin-resistant Staphylococcus aureus ATCC BAA 1707 at 50 uM after 5 to 10 mins by time-kill kinetic assay relative to control; type: functional; outline: as §1
Staphylococcus aureus [10] = test: Bactericidal activity against methicillin-resistant Staphylococcus aureus ATCC BAA 1707 assessed as as reduction in bacterial load by measuring reduction in colony forming units at 50 uM preincubated for 1 min followed by subculturing and further incubated for over night by time-kill kinetic assay; type: functional; outline: as §1
[11] = Cytotoxicity against human HEK293 cells after 48 hrs by MTT assay; type: cell-based; outline: as §4
Acinetobacter baumannii [12] = test: Bactericidal activity against multidrug-resistant Acinetobacter baumannii ATCC 1794 assessed as as reduction in bacterial load by measuring reduction in colony forming units at 50 uM preincubated for 5 min followed by subculturing and further incubated for over night by time-kill kinetic assay; type: functional; outline: as §1
Enterococcus faecium [13] = test: Antibacterial activity against vancomycin-resistant Enterococcus faecium ATCC 700221 after 16 to 18 hrs by CLSI protocol based broth microdilution assay; type: functional
Acinetobacter baumannii [14] = test: Bactericidal activity against multidrug-resistant Acinetobacter baumannii ATCC 1794 at 50 uM after 5 mins by time-kill kinetic assay relative to control; type: functional; outline: as §1
Escherichia coli = test: Antibacterial activity against Escherichia coli clinical isolate UAEC-1 after 16 to 18 hrs by CLSI protocol based broth microdilution assay; type: functional
Staphylococcus aureus [15] = test: Bactericidal activity against methicillin-resistant Staphylococcus aureus ATCC BAA 1707 at 5 uM after 10 mins by time-kill kinetic assay relative to control; type: functional; outline: as §1
Staphylococcus aureus [16] = test: Bactericidal activity against methicillin-resistant Staphylococcus aureus ATCC BAA 1707 assessed as as reduction in bacterial load by measuring reduction in colony forming units at 20 uM preincubated for 10min followed by subculturing and further incubated for over night by time-kill kinetic assay; type: functional; outline: as §1
Acinetobacter baumannii [17] = test: Bactericidal activity against multidrug-resistant Acinetobacter baumannii ATCC 1794 assessed as as reduction in bacterial load by measuring reduction in colony forming units at 50 uM preincubated for 10 min followed by subculturing and further incubated for over night by time-kill kinetic assay; type: functional; outline: as §1
Acinetobacter baumannii [18] = test: Antibacterial activity against multidrug-resistant Acinetobacter baumannii ATCC 1794 after 16 to 18 hrs by CLSI protocol based broth microdilution assay; type: functional
[19] = tested on: Staphylococcus epidermidis; test: as §2, with “epidermidis” for “aureus”, “35984” for “BAA 1707”; type: functional; outline: as §1
Acinetobacter baumannii [20] = test: Bactericidal activity against multidrug-resistant Acinetobacter baumannii ATCC 1794 at 50 uM after 10 mins by time-kill kinetic assay relative to control; type: functional; outline: as §1
Klebsiella pneumoniae = test: Antibacterial activity against Klebsiella pneumoniae ATCC 13883 after 16 to 18 hrs by CLSI protocol based broth microdilution assay; type: functional
[21] = tested on: Staphylococcus epidermidis; test: Bactericidal activity against methicillin-resistant Staphylococcus epidermidis ATCC 35984 at 50 uM after 5 to 10 mins by time-kill kinetic assay relative to control; type: functional; outline: as §1
Staphylococcus aureus [22] = test: Bactericidal activity against methicillin-resistant Staphylococcus aureus ATCC BAA 1707 at 20 uM after 5 mins by time-kill kinetic assay relative to control; type: functional; outline: as §1
Staphylococcus aureus [23] = test: Bactericidal activity against methicillin-resistant Staphylococcus aureus ATCC BAA 1707 assessed as as reduction in bacterial load by measuring reduction in colony forming units at 5 uM preincubated for 5 min followed by subculturing and further incubated for over night by time-kill kinetic assay; type: functional; outline: as §1
Enterococcus faecium [24] = test: Bactericidal activity vancomycin-resistant Enterococcus faecium ATCC 700221 at 50 uM after 5 to 10 mins by time-kill kinetic assay relative to control; type: functional; outline: as §1
Staphylococcus aureus [25] = test: Bactericidal activity against methicillin-resistant Staphylococcus aureus ATCC BAA 1707 assessed as as reduction in bacterial load by measuring reduction in colony forming units at 5 uM preincubated for 10 min followed by subculturing and further incubated for over night by time-kill kinetic assay; type: functional; outline: as §1
[26] = tested on: Staphylococcus epidermidis; test: Antibacterial activity against methicillin-resistant Staphylococcus epidermidis ATCC 35984 after 16 to 18 hrs by CLSI protocol based broth microdilution assay; type: functional
Cryptococcus neoformans [27] = test: Fungicidal activity against Cryptococcus neoformans ATCC 66031 at 50 uM after 5 to 10 mins by time-kill kinetic assay relative to control; type: functional
Outline: (§5)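 C. neoformans ATCC 66031 was streaked on YPD agar for two days at 37 °C, and single colonies were grown overnight in YPD at 37 °C, 250 rpm. Overnight cultures were diluted in fresh YPD with compound in DMSO at 50 μM final, or DMSO alone, and kept at 37 °C, 250 rpm. Aliquots were diluted and plated on YPD agar, and colonies counted after 1–2 days at 37 °C. Triplicate; CFU per mL.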

Staphylococcus aureus [28] = test: Bactericidal activity against methicillin-resistant Staphylococcus aureus ATCC BAA 1707 assessed as as reduction in bacterial load by measuring reduction in colony forming units at 20 uM preincubated for 5 min followed by subculturing and further incubated for over night by time-kill kinetic assay; type: functional; outline: as §1
Cryptococcus neoformans [29] = test: Fungicidal activity against Cryptococcus neoformans ATCC 66031 assessed as as reduction in bacterial load by measuring reduction in colony forming units at 50 uM preincubated for 5 to 10 min followed by subculturing and further incubated for 1 or 2 days by time-kill kinetic assay; type: functional; outline: as §5
Staphylococcus aureus [30] = test: Bactericidal activity against methicillin-resistant Staphylococcus aureus ATCC BAA 1707 at 20 uM after 10 mins by time-kill kinetic assay relative to control; type: functional; outline: as §1
Enterococcus faecium [31] = test: Bactericidal activity vancomycin-resistant Enterococcus faecium ATCC 700221 assessed as as reduction in bacterial load by measuring reduction in colony forming units at 50 uM preincubated for 5 to 10 min followed by subculturing and further incubated for over night by time-kill kinetic assay; type: functional; outline: as §1
Staphylococcus aureus [32] = test: Antibacterial activity against methicillin-resistant Staphylococcus aureus ATCC BAA 1707 after 16 to 18 hrs by CLSI protocol based broth microdilution assay; type: functional

CCCCCCCCCCCCCCCC[N+](C)(C)Cc1ccccc1.[Cl-] [CETALKONIUM CHLORIDE]
Activity (Staphylococcus aureus [1]): 99.99%
Activity (Staphylococcus aureus [2]): >6 log10CFU/ml
Activity (Staphylococcus aureus [3]): >3 log10CFU/ml
Activity (HEK293): 100%
Activity (Staphylococcus aureus [4]): Active
Activity (Staphylococcus aureus [5]): 99.99%
Activity (Staphylococcus aureus [6]): 4 log10CFU/ml
Activity (Staphylococcus aureus [7]): >99%
Activity (Staphylococcus aureus [8]): >99%
Activity (Staphylococcus aureus [9]): 100%
Activity (Staphylococcus aureus [10]): 4 log10CFU/ml
CC50 at 48 h [11]: 6840 nM

CCCCCCCCCCCCCCCC[n+]1ccn(Cc2ccccc2)c1C.[I-]
Activity (HEK293): 100%
CC50 at 48 h [11]: 2410 nM

CCCCCCCCCCCCCCCCn1cc[n+](-c2ccccc2)c1C
Activity (Acinetobacter baumannii [12]): 3 log10CFU/ml
MIC (Enterococcus faecium [13]): 3.13 µM
Activity (Staphylococcus aureus [1]): 99.99%
Activity (Acinetobacter baumannii [14]): 99.9%
Activity (Staphylococcus aureus [2]): >6 log10CFU/ml
MIC (Escherichia coli): 6.25 µM
Activity (Staphylococcus aureus [15]): 90%
Activity (Staphylococcus aureus [3]): >3 log10CFU/ml
Activity (Staphylococcus aureus [16]): 4 log10CFU/ml
Activity (Acinetobacter baumannii [17]): >6 log10CFU/ml
Activity (HEK293): 100%
MIC (Acinetobacter baumannii [18]): 12.5 µM
Activity (Staphylococcus aureus [4]): Active
Activity (Staphylococcus aureus [5]): 99.99%
Activity [19]: 6 log10CFU/ml
Activity (Staphylococcus aureus [6]): 4 log10CFU/ml
Activity (Acinetobacter baumannii [20]): >99.9999%
MIC (Klebsiella pneumoniae): 6.25 µM
Activity [21]: 99.9999%
Activity (Staphylococcus aureus [22]): 99.9%
Activity (Staphylococcus aureus [23]): <1 log10CFU/ml
Activity (Enterococcus faecium [24]): 99.9999%
Activity (Staphylococcus aureus [25]): 1 log10CFU/ml
Activity (Staphylococcus aureus [7]): >99%
Activity (Staphylococcus aureus [8]): >99%
Activity (Staphylococcus aureus [9]): 100%
Activity (Staphylococcus aureus [10]): 4 log10CFU/ml
MIC [26]: 1.17 µM
Activity (Cryptococcus neoformans [27]): 100%
Activity (Staphylococcus aureus [28]): 3 log10CFU/ml
Activity (Cryptococcus neoformans [29]): 7 log10CFU/ml
Activity (Staphylococcus aureus [30]): 99.99%
Activity (Enterococcus faecium [31]): 6 log10CFU/ml
MIC (Staphylococcus aureus [32]): 1.56 µM
CC50 at 48 h [11]: < 1560 nM
